We go through eight compounds from ChEMBL document CHEMBL2169869, “Assay and inhibition of diacylglycerol lipase activity” (Bioorg Med Chem Lett, 2012).

Active and inactive are the calls of the source. The calls are words filed in the database; no cut-off is given here.

The target of assay [1] is T1, Diacylglycerol lipase-alpha (Mus musculus) (UniProt Q6WQJ1).
T1 sequence (whole entry): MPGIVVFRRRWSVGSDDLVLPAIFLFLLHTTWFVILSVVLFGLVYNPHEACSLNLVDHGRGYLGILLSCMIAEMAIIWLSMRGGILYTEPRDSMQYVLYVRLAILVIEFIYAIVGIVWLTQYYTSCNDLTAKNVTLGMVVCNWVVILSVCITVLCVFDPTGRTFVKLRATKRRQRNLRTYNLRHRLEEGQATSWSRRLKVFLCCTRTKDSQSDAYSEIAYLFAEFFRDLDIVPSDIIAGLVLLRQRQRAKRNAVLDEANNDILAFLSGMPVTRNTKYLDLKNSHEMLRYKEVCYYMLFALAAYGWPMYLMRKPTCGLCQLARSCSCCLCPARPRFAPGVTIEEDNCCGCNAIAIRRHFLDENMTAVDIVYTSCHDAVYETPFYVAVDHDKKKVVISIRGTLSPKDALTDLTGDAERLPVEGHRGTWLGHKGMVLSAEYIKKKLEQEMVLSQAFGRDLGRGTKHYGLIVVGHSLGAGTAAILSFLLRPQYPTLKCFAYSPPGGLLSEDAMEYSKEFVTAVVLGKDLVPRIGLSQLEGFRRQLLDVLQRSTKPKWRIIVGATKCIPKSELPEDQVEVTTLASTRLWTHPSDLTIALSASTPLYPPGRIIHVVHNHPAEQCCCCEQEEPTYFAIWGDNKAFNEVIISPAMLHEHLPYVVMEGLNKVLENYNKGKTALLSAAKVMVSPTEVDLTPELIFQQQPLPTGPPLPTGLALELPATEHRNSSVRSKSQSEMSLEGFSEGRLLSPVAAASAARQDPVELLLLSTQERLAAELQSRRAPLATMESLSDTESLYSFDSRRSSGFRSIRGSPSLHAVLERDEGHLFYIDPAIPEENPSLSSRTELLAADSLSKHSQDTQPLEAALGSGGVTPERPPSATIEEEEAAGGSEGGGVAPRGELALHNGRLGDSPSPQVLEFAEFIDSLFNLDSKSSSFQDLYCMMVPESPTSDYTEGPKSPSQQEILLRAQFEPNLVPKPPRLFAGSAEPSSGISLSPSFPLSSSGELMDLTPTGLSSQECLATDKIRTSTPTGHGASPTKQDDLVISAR
Nature of the assay: Inhibition of mouse DAGLalpha expressed in HEK293T cell membrane using [14C]SAG substrate at 10 nM by scintillation counting based radio-TLC assay. The assay is classed as cell membranes. Conditions: HEK-293T.

The target of assay [2] is T2, Fatty-acid amide hydrolase 1 (Rattus norvegicus, UniProt P97612).
T2 sequence (P97612 whole entry): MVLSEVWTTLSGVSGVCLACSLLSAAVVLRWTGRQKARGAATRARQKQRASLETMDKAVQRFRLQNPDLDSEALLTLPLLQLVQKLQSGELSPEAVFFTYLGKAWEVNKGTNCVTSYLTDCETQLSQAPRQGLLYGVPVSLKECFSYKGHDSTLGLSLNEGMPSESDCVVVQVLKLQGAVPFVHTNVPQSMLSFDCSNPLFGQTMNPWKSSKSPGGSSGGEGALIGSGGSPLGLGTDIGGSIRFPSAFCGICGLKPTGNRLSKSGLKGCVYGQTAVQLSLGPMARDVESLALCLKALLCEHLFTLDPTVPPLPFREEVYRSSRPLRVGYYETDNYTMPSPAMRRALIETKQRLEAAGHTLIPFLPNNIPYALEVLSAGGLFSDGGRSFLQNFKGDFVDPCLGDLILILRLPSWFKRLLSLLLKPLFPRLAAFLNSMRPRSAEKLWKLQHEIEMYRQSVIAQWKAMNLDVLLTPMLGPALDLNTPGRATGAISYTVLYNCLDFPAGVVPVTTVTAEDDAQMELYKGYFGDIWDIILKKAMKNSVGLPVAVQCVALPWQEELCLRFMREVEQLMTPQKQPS
Put plainly: Inhibition of rat histidine tagged FAAH expressed in Escherichia coli by coumarin ester substrate fluorescence assay.

The subject of assay [3] is Bacteria. Put plainly: Inhibition of bacterial lipoprotein lipase at 10 uM by FRET assay.
Assay [4] deals with T3, Fatty-acid amide hydrolase 1 (Rattus norvegicus) (UniProt P97612).
T3 sequence (whole entry): T2 sequence (P97612 whole entry)
Nature of the assay: Inhibition of rat histidine tagged FAAH expressed in Escherichia coli at 10 uM by coumarin ester substrate fluorescence assay.

In assay [5] the target is T4, Diacylglycerol lipase-alpha (Homo sapiens) (UniProt Q9Y4D2).
T4 sequence (whole entry): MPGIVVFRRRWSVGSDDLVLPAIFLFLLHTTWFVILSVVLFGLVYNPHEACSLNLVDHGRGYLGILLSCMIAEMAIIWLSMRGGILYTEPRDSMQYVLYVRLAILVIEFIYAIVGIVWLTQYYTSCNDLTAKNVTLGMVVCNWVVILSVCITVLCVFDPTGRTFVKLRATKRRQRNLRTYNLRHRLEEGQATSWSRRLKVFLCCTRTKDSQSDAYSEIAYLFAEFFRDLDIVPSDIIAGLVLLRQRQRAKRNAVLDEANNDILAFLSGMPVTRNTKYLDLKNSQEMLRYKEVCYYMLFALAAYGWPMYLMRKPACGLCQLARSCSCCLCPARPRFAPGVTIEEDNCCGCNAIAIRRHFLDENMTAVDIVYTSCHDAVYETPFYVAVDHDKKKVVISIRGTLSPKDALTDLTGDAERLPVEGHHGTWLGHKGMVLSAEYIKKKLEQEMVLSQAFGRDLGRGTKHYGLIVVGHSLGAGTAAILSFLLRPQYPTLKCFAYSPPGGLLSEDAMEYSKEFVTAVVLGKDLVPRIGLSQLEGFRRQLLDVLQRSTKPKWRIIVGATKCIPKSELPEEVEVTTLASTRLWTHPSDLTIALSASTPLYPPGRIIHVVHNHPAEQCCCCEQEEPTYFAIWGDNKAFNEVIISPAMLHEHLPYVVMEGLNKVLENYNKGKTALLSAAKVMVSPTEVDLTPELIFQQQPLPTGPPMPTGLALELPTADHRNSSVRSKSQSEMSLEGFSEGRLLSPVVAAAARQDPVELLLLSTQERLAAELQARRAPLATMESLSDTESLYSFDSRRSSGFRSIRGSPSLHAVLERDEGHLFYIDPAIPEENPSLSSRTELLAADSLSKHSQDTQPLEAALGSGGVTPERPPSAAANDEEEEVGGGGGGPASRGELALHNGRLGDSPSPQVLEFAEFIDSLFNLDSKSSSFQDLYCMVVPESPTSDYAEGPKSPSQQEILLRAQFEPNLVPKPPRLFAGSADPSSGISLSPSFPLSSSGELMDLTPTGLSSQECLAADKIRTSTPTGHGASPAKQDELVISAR
Nature of the assay: Inhibition of human DAGLalpha expressed in HEK293T cell membrane using [14C]SAG substrate at 10 uM in presence of 0.015% Triton X-100 by scintillation counting based radio-TLC assay. Format: cell membranes. Conditions: HEK-293T. The essentials: (§1)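 Sonicated HEK293T protein (100 μg) in 50 mM Tris pH 7.4 with 10 mM CaCl2. Inhibitor in DMSO (10% DMSO standard) preincubated 15 min at 37 °C. [14C]SAG was added to 20 μM final for 20 min at 37 °C, with Triton X-100 where the line states it. Quenched with 2:1 CHCl3/MeOH. Silica TLC in CHCl3/MeOH/NH4OH 86:14:0.75, then 12 h phosphorimaging. Activity = (2-AG+AA)/(2-AG+AA+SAG). Background-subtracted; n=1–2.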

Assay [6] deals with T4, Diacylglycerol lipase-alpha (Homo sapiens). Nature of the assay: Inhibition of human DAGLalpha expressed in HEK293T cell membrane using [14C]SAG substrate at 10 uM using JZL184 pretreated protein in detergent free solution by […]. The assay is classed as cell-based. Conditions: HEK-293T.
Assay [7] addresses T5, Monoglyceride lipase (Homo sapiens) (UniProt Q99685).
T5 sequence (whole entry): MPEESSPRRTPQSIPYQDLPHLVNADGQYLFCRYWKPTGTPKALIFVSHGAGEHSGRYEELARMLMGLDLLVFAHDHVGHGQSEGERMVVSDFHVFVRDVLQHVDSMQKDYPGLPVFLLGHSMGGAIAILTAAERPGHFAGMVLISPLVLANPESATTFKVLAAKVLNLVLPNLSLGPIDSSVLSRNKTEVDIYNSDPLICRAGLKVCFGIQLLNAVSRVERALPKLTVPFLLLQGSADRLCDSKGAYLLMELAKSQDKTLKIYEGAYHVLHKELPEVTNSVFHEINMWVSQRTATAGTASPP
Nature of the assay: Inhibition of human N-terminal histidine tagged full length MAGL expressed in Escherichia coli at 10 uM by coumarin ester substrate fluorescence assay.

The species named for assay [8] is Sus scrofa. Nature of the assay: Inhibition of porcine pancreatic lipase type 2 at 10 uM by FRET assay.
In assay [9] the target is T4, Diacylglycerol lipase-alpha (Homo sapiens). Put plainly: Inhibition of human DAGLalpha expressed in HEK293T cell membrane using [14C]SAG substrate at 10 uM in detergent free solution by […]. The assay is classed as cell-based. Conditions: HEK-293T.
The target in assay [10] is T1, Diacylglycerol lipase-alpha (Mus musculus). Nature of the assay: Inhibition of mouse DAGLalpha expressed in HEK293T cell membrane using [14C]SAG substrate at 10000 nM by scintillation counting based radio-TLC assay. The assay is classed as cell membranes. Conditions: HEK-293T.
The target of assay [11] is T4, Diacylglycerol lipase-alpha (Homo sapiens). Put plainly: Inhibition of human DAGLalpha expressed in HEK293T cell membrane using [14C]SAG substrate at 10 uM in presence of 0.05% Triton X-100 by […]. Conditions: HEK-293T. Format: cell-based.
The target is the same in assay [12]. Nature of the assay: Inhibition of human DAGLalpha expressed in HEK293T cell membrane using [14C]SAG substrate at 10 uM in presence of 0.05% Triton X-100 by scintillation counting based radio-TLC assay. Format: cell membranes. Conditions: HEK-293T. An outline of the steps:
as §1

The target is the same in assay [13]. Put plainly: Inhibition of human DAGLalpha expressed in HEK293T cell membrane using [14C]SAG substrate at 10 uM in detergent free solution by scintillation counting based radio-TLC assay. Conditions: HEK-293T.
Assay [14] concerns the target T6, Diacylglycerol lipase-alpha (Homo sapiens, UniProt Q9Y4D2).
T6 sequence (Q9Y4D2 whole entry): T4 sequence (whole entry)
Nature of the assay: Inhibition of human DAGLalpha.

Assay [15] has as its target T4, Diacylglycerol lipase-alpha (Homo sapiens). Nature of the assay: Inhibition of human DAGLalpha expressed in HEK293T cell membrane using [14C]SAG substrate at 10 uM in detergent free solution using JZL184 pretreated protein by scintillation counting based radio-TLC assay. Format: cell membranes. Conditions: HEK-293T. The essentials:
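Same hDAGLα radio-TLC as above: Tris/CaCl2 pH 7.4, 15 min inhibitor preincubation at 37 °C, 20 μM [14C]SAG for 20 min at 37 °C, TLC with phosphorimaging, activity as (2-AG+AA)/total label.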

The target of assay [16] is T5, Monoglyceride lipase (Homo sapiens). Put plainly: Inhibition of human N-terminal histidine tagged full length MAGL expressed in Escherichia coli at 100 nM by coumarin ester substrate fluorescence assay.
The target of assay [17] is T3, Fatty-acid amide hydrolase 1 (Rattus norvegicus). Put plainly: Inhibition of rat histidine tagged FAAH expressed in Escherichia coli at 1 uM by coumarin ester substrate fluorescence assay.

The term inhibition denotes the percentage by which the read-out fell short of the control. The term IC50 denotes the concentration that gives 50% inhibition. Low readings indicate higher potency, high ones lower potency. `O=S(=O)(F)Cc1ccccc1` [PHENYLMETHYLSULFONYLFLUORIDE]: the inhibition result in [1] was “inactive”. The same compound gave a half-maximal inhibitory concentration (IC50) in [2] of 833 nM. In addition, the inhibition in assay [3] is less than 0%.

For `CCCCCCC[C@@H]1OC(=O)[C@H]1CCCCCC` (racemic), the inhibition turned out to be 79% in assay [4]; 37% in assay [5]; 69% in assay [6]; 55% in assay [7]; 96% in assay [8]; 67% in assay [3].

For `CCCCCCCCCCCCCC1CC(=O)O1` (racemic), the inhibition in assay [9] is 14%; in assay [4], 10%; in assay [10] it was less than 0%; in assay [5] it was 45%; in [7], 4%; in assay [8], 38%. The inhibition is 72% in [11], 25% in assay [12] and less than 0% in [3].

In the case of `NC(=O)c1cccc(-c2cccc(OC(=O)NC3CCCCC3)c2)c1`, the inhibition in assay [9] was 22%; in assay [10] it was less than 0%; in [6] it was 7%; in assay [7], 18%; in assay [8] it was 68%; in assay [3], 21%. Further, the inhibition result in [13] and in [1] was “inactive” throughout.

Turning to `O=C(NCCCCCCNC(=O)ON=C1CCCCC1)ON=C1CCCCC1`, the inhibition in [9] worked out at 70%; in assay [4], 95%; in assay [13], 30%; in [6], 40%; in [7], 22%; in [8] it was 78%. In assay [3], this compound gave an inhibition of less than 0%. For the same compound, the IC50 in assay [2] was found to be 2240 nM; in assay [14] it was 65000 nM.

In the case of `O=C(Oc1ccc([N+](=O)[O-])cc1)N1CCN(Cc2cccc(Oc3ccccc3)c2)CC1`, the inhibition in assay [9] was 84%; in [10], 10%; in assay [6], 55%; in [8] it was 43%; in [3] it was less than 0%. In addition, the inhibition result in assay [13] and in [1] was “inactive” in each case.

Turning to `O=C(N[C@H]1COC1=O)OCc1ccccc1`, the inhibition in assay [9] is 17%; in assay [4] it was 10%; in assay [6], 7%; in assay [7] it was 13%; in assay [8] it was less than 0%; in assay [15] it was less than 0%. The inhibition in [3] is less than 0%. Also, the inhibition entry in [13] and in assay [1] was “inactive” in each case.

As to `CCCCCCC[C@H]1OC(=O)[C@H]1CCCCCC` (racemic), the inhibition in [4] stood at 94%; in assay [5], 25%; in [16], 66%; in assay [6], 65%; in [7], 100%; in assay [8], 94%. Further, the results for the inhibition in assay [17] and in assay [3] were 13% and 33%, respectively.
